“And” between values parts separate entries of the source, which are not always exact repeats. Equal values may be shown once.
Tests used:
Salmonella typhimurium [1] = experiment: Mutagenic activity against Salmonella Typhimurium TA1535 (SHM equiv/plate 100 ug); Expressed as difference between the observed number of revertants and the average number of spontaneous revertants (Expt 2); assay type: functional, Salmonella enterica subsp. enterica serovar Typhimurium
Method in brief: (§1)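 Salmonella typhimurium TA1535 plate incorporation assay without S9 activation. TLC-isolated metabolite and synthetic aziridine dosed as SHM equivalents per plate. Score is revertants minus mean spontaneous revertants, from two separate experiments.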

[2] = Approximate number of tumor cells alive after administration (5 mg/kg, qd 1-9 days) in normal mice; Expressed as therapeutic response; assay type: ADME, organism-based; conditions: mouse, in vivo
Method in brief: (§2)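 Female CDF1 mice given 1×10^6 P388 leukemia cells intraperitoneally. Drug in reagent-grade Me₂SO, dosed by average body weight in 0.1 mL. Life-span increase is from median day of death versus untreated leukemic controls. Tumor cell kill and log change (net change in viable tumor stem cells, end versus start of treatment) use a historical doubling time of 0.44 day.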

Salmonella typhimurium [3] = experiment: Mutagenic activity against Salmonella Typhimurium TA1535 (SHM equiv/plate 1 ug); Expressed as difference between the observed number of revertants and the average number of spontaneous revertants (Expt 1); assay type: functional, Salmonella enterica subsp. enterica serovar Typhimurium; method in brief: as §1
P388 [4] = experiment: Percent increase in life span of treated (20 mg/kg, qd 1-9 days) mice as compared to the untreated leukemia controls; Expressed as therapeutic response; assay type: functional, Mus musculus; method in brief: as §2
P388 [5] = experiment: Percent of deaths after administration (20 mg/kg, qd 1-9 days) in leukemic mice; assay type: functional, Mus musculus; method in brief: as §2
P388 [6] = experiment: Percent of deaths after administration (5 mg/kg, qd 1-9 days) in leukemic mice; assay type: functional, Mus musculus; method in brief: as §2
P388 [7] = experiment: (§3) Approximate number of tumor cells alive after administration (10 mg/kg, day 1 only) in normal mice; Expressed as therapeutic response; assay type: functional, Mus musculus; method in brief: as §2
P388 [8] = experiment: Percent increase in life span of treated (10 mg/kg, qd 1-9 days) mice as compared to the untreated leukemia controls; Expressed as therapeutic response; assay type: functional, Mus musculus; method in brief: as §2
P388 [9] = experiment: Approximate number of tumor cells alive after administration (20 mg/kg, day 1 only) in normal mice; Expressed as therapeutic response; assay type: functional, Mus musculus; method in brief: as §2
P388 [10] = experiment: Percent of deaths after administration (60 mg/kg, day 1 only) in leukemic mice; assay type: functional, Mus musculus; method in brief: as §2
P388 [11] = experiment: Percent of deaths after administration (30 mg/kg, day 1 only) in normal mice; assay type: functional, Mus musculus
Method in brief: (§4)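 Non-tumored mice treated concurrently as drug toxicity controls. Drug in reagent-grade Me₂SO, dosed by average body weight in 0.1 mL. Deaths scored.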

Salmonella typhimurium [12] = experiment: Mutagenic activity against Salmonella Typhimurium TA1535 (SHM equiv/plate 10 ug); Expressed as difference between the observed number of revertants and the average number of spontaneous revertants (Expt 2); assay type: functional, Salmonella enterica subsp. enterica serovar Typhimurium; method in brief: as §1
P388 [13] = experiment: Percent of deaths after administration (10 mg/kg, day 1 only) in leukemic mice; assay type: functional, Mus musculus; method in brief: as §2
P388 [14] = experiment: Percent of deaths after administration (30 mg/kg, day 1 only) in leukemic mice; assay type: functional, Mus musculus; method in brief: as §2
P388 [15] = experiment: Percent of deaths after administration (10 mg/kg, qd 1-9 days) in leukemic mice; assay type: functional, Mus musculus; method in brief: as §2
P388 [16] = experiment: Percent increase in life span of treated (30 mg/kg, day 1 only) mice as compared to the untreated leukemia controls; Expressed as therapeutic response; assay type: functional, Mus musculus; method in brief: as §2
P388 [17] = experiment: Percent of deaths after administration (45 mg/kg, day 1 only) in leukemic mice; assay type: functional, Mus musculus; method in brief: as §2
Salmonella typhimurium [18] = experiment: Mutagenic activity against Salmonella Typhimurium TA1535 (SHM equiv/plate 10 ug); Expressed as difference between the observed number of revertants and the average number of spontaneous revertants (Expt 1); assay type: functional, Salmonella enterica subsp. enterica serovar Typhimurium; method in brief: as §1
P388 [19] = experiment: Percent increase in life span of treated (10 mg/kg, day 1 only) mice as compared to the untreated leukemia controls; Expressed as therapeutic response; assay type: functional, Mus musculus; method in brief: as §2
P388 [20] = experiment: Percent increase in life span of treated (20 mg/kg, day 1 only) mice as compared to the untreated leukemia controls; Expressed as therapeutic response; assay type: functional, Mus musculus; method in brief: as §2
P388 [21] = experiment: Percent increase in life span of treated (5 mg/kg, qd 1-9 days) mice as compared to the untreated leukemia controls; Expressed as therapeutic response; assay type: functional, Mus musculus; method in brief: as §2
P388 [22] = experiment: Approximate number of tumor cells alive after administration (30 mg/kg, day 1 only) in normal mice; Expressed as therapeutic response; assay type: functional, Mus musculus; method in brief: as §2
Salmonella typhimurium [23] = experiment: Mutagenic activity against Salmonella Typhimurium TA1535 (SHM equiv/plate 1 ug); Expressed as difference between the observed number of revertants and the average number of spontaneous revertants (Expt 2); assay type: functional, Salmonella enterica subsp. enterica serovar Typhimurium; method in brief: as §1
P388 [24] = experiment: Percent of deaths after administration (20 mg/kg, day 1 only) in normal mice; assay type: functional, Mus musculus; method in brief: as §4
[25] = Approximate number of tumor cells alive after administration (60 mg/kg, day 1 only) in normal mice; Expressed as therapeutic response; assay type: ADME, organism-based; conditions: mouse, in vivo; method in brief: as §2
[26] = Approximate number of tumor cells alive after administration (20 mg/kg, qd 1-9 days) in normal mice; Expressed as therapeutic response; assay type: ADME, organism-based; conditions: mouse, in vivo; method in brief: as §2
P388 [27] = experiment: Percent of deaths after administration (20 mg/kg, day 1 only) in leukemic mice; assay type: functional, Mus musculus
P388 [28] = experiment: Percent of deaths after administration (20 mg/kg, qd 1-9 days) in normal mice; assay type: functional, Mus musculus; method in brief: as §4
P388 [29] = experiment: Approximate log change after administration (30 mg/kg, day 1 only) in normal mice; Expressed as therapeutic response; assay type: functional, Mus musculus
Method in brief: (§5)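 Female CDF1 mice were implanted intraperitoneally with 1×10^6 P388 leukemia cells. Drug was prepared in reagent-grade Me₂SO according to average body weight, with each dose in 0.1 mL. Concurrent drug toxicity controls were run. Tumor cell kill was calculated from median day of death using a historical doubling time of 0.44 day. Log change is the net change in viable tumor stem cells from the start to the end of treatment.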

P388 [30] = experiment: Percent of deaths after administration (60 mg/kg, day 1 only) in normal mice; assay type: functional, Mus musculus; method in brief: as §4
[31] = Approximate number of tumor cells alive after administration (45 mg/kg, day 1 only) in normal mice; Expressed as therapeutic response; assay type: ADME, organism-based; conditions: mouse, in vivo; method in brief: as §2
P388 [32] = experiment: Percent increase in life span of treated (60 mg/kg, day 1 only) mice as compared to the untreated leukemia controls; Expressed as therapeutic response; assay type: functional, Mus musculus; method in brief: as §2
P388 [33] = experiment: Approximate log change after administration (20 mg/kg, day 1 only) in normal mice; Expressed as therapeutic response; assay type: functional, Mus musculus; method in brief: as §5
[34] = Approximate number of tumor cells alive after administration (10 mg/kg, qd 1-9 days) in normal mice; Expressed as therapeutic response; assay type: ADME, organism-based; conditions: mouse, in vivo; method in brief: as §2
P388 [35] = experiment: Percent of deaths after administration (5 mg/kg, day 1 only) in leukemic mice; assay type: functional, Mus musculus; method in brief: as §2
P388 [36] = experiment: Approximate log change after administration (10 mg/kg, day 1 only) in normal mice; Expressed as therapeutic response; assay type: functional, Mus musculus; method in brief: as §2
P388 [37] = experiment: Percent of deaths after administration (15 mg/kg, day 1 only) in leukemic mice; assay type: functional, Mus musculus; method in brief: as §2
P388 [38] = experiment: Approximate log change after administration (5 mg/kg, day 1 only) in normal mice; Expressed as therapeutic response; assay type: functional, Mus musculus; method in brief: as §2
P388 [39] = experiment: Approximate number of tumor cells alive after administration (5 mg/kg, day 1 only) in normal mice; Expressed as therapeutic response; assay type: functional, Mus musculus; method in brief: as §2
P388 [40] = experiment: Percent increase in life span of treated (5 mg/kg, day 1 only) mice as compared to the untreated leukemia controls; Expressed as therapeutic response; assay type: functional, Mus musculus; method in brief: as §2
P388 [41] = experiment: Percent increase in life span of treated (15 mg/kg, day 1 only) mice as compared to the untreated leukemia controls; Expressed as therapeutic response; assay type: functional, Mus musculus; method in brief: as §2
[42] = as §3; assay type: ADME, organism-based; conditions: mouse, in vivo; method in brief: as §2
[43] = Approximate number of tumor cells alive after administration (15 mg/kg, day 1 only) in normal mice; Expressed as therapeutic response; assay type: ADME, organism-based; conditions: mouse, in vivo; method in brief: as §2
P388 [44] = experiment: Percent of deaths after administration (15 mg/kg, day 1 only) in normal mice; assay type: functional, Mus musculus; method in brief: as §4
P388 [45] = experiment: Percent of deaths after administration (10 mg/kg, day 1 only) in normal mice; assay type: functional, Mus musculus; method in brief: as §4

## O=C1NC2(CCCCC2)C(=O)N1CCN1CC1
Salmonella typhimurium [1]
  Activity: 2000%
[2]
  Activity: Toxic
Salmonella typhimurium [3]
  Activity: 15
P388 [4]
  ILS: -25%
P388 [5]
  Activity: 83%
P388 [6]
  Activity: 83%
P388 [7]
  Activity: 4800000
P388 [8]
  ILS: -40%
P388 [9]
  Activity: 4800000
P388 [10]
  Activity: 50%
P388 [11]
  Activity: 0%
Salmonella typhimurium [12]
  Activity: 238
P388 [13]
  Activity: 0%
P388 [14]
  Activity: 16% and 0%
P388 [15]
  Activity: 0%
P388 [16]
  ILS: 0%
P388 [17]
  Activity: 33%
Salmonella typhimurium [18]
  Activity: 227
P388 [19]
  ILS: 0%
P388 [20]
  ILS: 0%
P388 [21]
  ILS: -5%
P388 [22]
  Activity: 4800000
Salmonella typhimurium [23]
  Activity: 21
P388 [24]
  Activity: 0%
[25]
  Activity: Toxic
[26]
  Activity: Toxic
P388 [27]
  Activity: 0%
P388 [28]
  Activity: 0%
P388 [29]
  Log change: 0
P388 [30]
  Activity: 0%
[31]
  Activity: Toxic
P388 [32]
  ILS: -30%
P388 [33]
  Log change: 0
[34]
  Activity: Toxic

## O=C1NC2(CCCCC2)C(=O)N1CCN(CCCl)CCCl [SPIROMUSTINE]
[2]
  Activity: Toxic
P388 [35]
  Activity: 10%
P388 [4]
  ILS: -60%
P388 [36]
  Log change: -2.7
P388 [5]
  Activity: 100%
P388 [37]
  Activity: 40%
P388 [6]
  Activity: 100%
P388 [38]
  Log change: -2.1
P388 [7]
  Activity: 8900
P388 [8]
  ILS: -50%
P388 [15]
  Activity: 100%
P388 [39]
  Activity: 43000
P388 [21]
  ILS: -45%
[26]
  Activity: Toxic
P388 [40]
  ILS: 30%
P388 [41]
  ILS: 35%
[42]
  Activity: Toxic
[43]
  Activity: Toxic
P388 [44]
  Activity: 50%
[34]
  Activity: Toxic
P388 [45]
  Activity: 33%

— ChEMBL document CHEMBL1123323, “Isolation, synthesis, and antitumor evaluation of spirohydantoin aziridine, a mutagenic metabolite of spirohydantoin mustard” (J Med Chem, 1986)
